{
  "source": "paper PMC3425077",
  "about": "(Indian Journal of Pharmaceutical Sciences, 2011)",
  "type_in_all_cases": "in vivo",
  "key": {"[1]": {"test_system": "radiant heat induced rat tail flick", "experiment": "Radiant heat induced rat tail flick method", "conditions": "dose mg/Kg b.w.: Std (Aspirin) 200, 4a-4d 100, 4e 200, 4f 75", "outline": "(§1)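 Animals given test compound or standard were compared with a control group of animals. Significance of the differences between treatment and control was assessed by Student's t test.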"}, "[2]": {"test_system": "carrageenan induced rat paw edema", "experiment": "Carrageenan induced rat paw edema method", "conditions": "dose mg/Kg b.w.: Std (Aspirin) 200, 4a-4d 100, 4e 200, 4f 75", "outline": "as §1"}, "ulcers": {"test_system": "ulcers", "experiment": "Ulcerogenic activity, arbitrary scoring of ulcer severity", "conditions": "dose mg/Kg b.w.: Std (Aspirin) 200, 4a-4d 100, 4e 200, 4f 75"}, "adrenal gland weight": {"test_system": "adrenal gland weight", "experiment": "Adrenal weight change method", "conditions": "suppression of adrenal gland weight; dose mg/Kg b.w.: Std (Aspirin) 200, 4a-4d 100, 4e 200, 4f 75", "outline": "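Adrenal weight change was one of the anti-inflammatory methods. Treated groups were compared with a control group of animals by Student's t test and marked significant or non-significant.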"}},
  "data": [
    {"smiles": "CC(=O)Oc1ccccc1C(=O)O", "note": "[Aspirin]", "values": [
      {"measurement": "Analgesic activity percent protection Rat tail flicK method", "setting": "[1]", "value": 49.39, "unit": "%"},
      {"measurement": "Antiinflammatory activity Percentage inhibition Carrageenan method 1 h", "setting": "[2]; after 1 h", "value": 54.84, "unit": "%"},
      {"measurement": "Antiinflammatory activity Percentage inhibition Carrageenan method 3 h", "setting": "[2]; after 3 h", "value": 55.05, "unit": "%"},
      {"measurement": "Antiinflammatory activity Percentage inhibition Carrageenan method 5 h", "setting": "[2]; after 5 h", "value": 73.81, "unit": "%"},
      {"measurement": "Ulcer index", "setting": "ulcers", "value": 43.33},
      {"measurement": "Antiinflammatory activity Percentage inhibition Adrenal weight method", "setting": "adrenal gland weight", "value": 50.13, "unit": "%"}
    ]}
  ]
}
